In PubChem BioAssay:
Activity calls are given as the source filed them.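 How the source made its calls, unless noted: active means a full or partial loss of lipid-probe fluorescence in the fish gall bladder, intestine or both, judged by eye; inactive means no fluorescence loss, or compound toxic to the fish.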

How the values were obtained:
[1] = inhibitors of TNFa-induced NFkB p65 translocation, primary screen, imaging, HUVEC, MLSMR starter and 10KST1 sets (AID 438;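 active means inhibition above 20% together with a positive visual image hit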;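 further: compound added about 3h40 before a 20 min TNFalpha stimulation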;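 on inhibition: signal is the nuclear over cytoplasmic p65 intensity ratio per well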); conditions: HUVEC TNFa-induced p65 nuclear translocation; cell count: measured here: nuclei count (cytotoxicity indicator), at 2.08 µM; inhibition: at 2 µM, stronger effect = higher value, 0% TNFa-plus-vehicle, 100% no-TNFa wells
[2] = inhibitors of E-selectin induction by TNFa, primary screen, imaging, HUVEC, immunofluorescence, MLSMR starter and 10KST1 sets (AID 487;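 active means visually confirmed hit in the image check and inhibition above 20%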;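 on inhibition: signal is fraction of cell area covered by stained E-selectin grains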;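 on nuclei count: 100% = median nuclei count of all wells on the same plate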); conditions: HUVEC TNFalpha-induced E-selectin immunofluorescence imaging, at 2 µM; inhibition: stronger effect = higher value; nuclei count: measured here: cell number, toxicity
[3] = DUSP6 inhibitors restoring Erk phosphorylation by chemical complementation, primary imaging in DUSP6-transfected HeLa (AID 609;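 active means compounds giving at least 50% inhibition in the cell-based MKP-3 phosphatase rescue imaging test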;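 on inhibition: phospho-Erk level distribution per well compared with pooled transfected vehicle control wells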); conditions: HeLa MKP-3 transfected, phospho-Erk imaging KS statistic, at 10 µM, cells stimulated with TPA for 15 min
[4] = molecular target: Dual specificity protein phosphatase 6 (Homo sapiens) (UniProt Q16828); assay: as above; conditions: HeLa MKP-3 transfected, phospho-Erk imaging KS statistic; at 10 µM; stronger effect = higher value; cells stimulated with TPA for 15 min
Chain of Dual specificity protein phosphatase 6 (Homo sapiens) (Q16828 whole entry, looked up): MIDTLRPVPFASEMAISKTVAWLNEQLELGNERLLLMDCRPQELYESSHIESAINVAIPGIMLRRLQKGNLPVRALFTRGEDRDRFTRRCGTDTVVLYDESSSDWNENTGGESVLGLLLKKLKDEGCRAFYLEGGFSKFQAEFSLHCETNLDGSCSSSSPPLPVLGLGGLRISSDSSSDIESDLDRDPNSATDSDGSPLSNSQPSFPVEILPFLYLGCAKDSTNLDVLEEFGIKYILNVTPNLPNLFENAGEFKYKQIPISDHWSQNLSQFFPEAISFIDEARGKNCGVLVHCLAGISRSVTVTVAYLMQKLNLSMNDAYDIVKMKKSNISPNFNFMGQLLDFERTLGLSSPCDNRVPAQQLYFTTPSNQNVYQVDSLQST

[5] = molecular target: Voltage-gated potassium channel subunit beta-2 (Rattus norvegicus) (UniProt P62483); assay: KvBeta enzyme negative modulators, primary screen, biochemical, NADPH fluorescence (AID 622;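 active means fluorescence slope higher than the sample average by over 3 SD, cut at about -0.22 in these data, passing the limit was not always enough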;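 further: slope of raw intensity against log time taken from 70 to 1610 s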); conditions: recombinant KvBeta, 4-cyanobenzaldehyde reduction, at 10 µM, stronger effect = higher value
Chain of Voltage-gated potassium channel subunit beta-2 (Rattus norvegicus) (P62483 whole entry, looked up): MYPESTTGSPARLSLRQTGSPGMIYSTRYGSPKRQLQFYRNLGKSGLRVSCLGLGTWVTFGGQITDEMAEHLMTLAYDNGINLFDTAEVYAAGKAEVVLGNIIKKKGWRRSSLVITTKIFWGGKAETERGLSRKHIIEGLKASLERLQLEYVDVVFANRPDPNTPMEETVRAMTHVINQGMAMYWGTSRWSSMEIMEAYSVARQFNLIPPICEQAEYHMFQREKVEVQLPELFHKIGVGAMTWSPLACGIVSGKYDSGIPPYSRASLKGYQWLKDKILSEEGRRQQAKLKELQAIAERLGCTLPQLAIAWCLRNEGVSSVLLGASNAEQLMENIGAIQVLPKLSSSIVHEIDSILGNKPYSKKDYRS

[6] = molecular target: Voltage-gated potassium channel subunit beta-2 (Rattus norvegicus) (UniProt P62483); assay: KvBeta positive modulators, primary screen, biochemical, NADPH fluorescence (AID 623;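 active means NADPH fluorescence slope more negative than the mean of all samples by about 3 SD, 99.7% confidence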;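 further: fluorescence intensity change per second fitted from 20 to 320 s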); conditions: Recombinant KvBeta, NADPH fluorescence decrease slope, 10 min; at 10 µM; stronger effect = lower value
[7] = molecular target: Alpha-2C adrenergic receptor (Homo sapiens) (UniProt P18825); assay: modulators of alpha2C/GIRK thallium flux, primary screen, cell-based, HEK293 alpha2C/GIRK1/2 (AID 624;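 active means fluorescence slope after compound addition differing from the mean of all screened samples at 99.7% confidence, in either direction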;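 further: slope of fluorescence ratio to pre-addition baseline per second over 15 to 24 s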); conditions: thallium flux BTC fluorescence, at 10 µM, actives lie on both sides
Chain of Alpha-2C adrenergic receptor (Homo sapiens) (P18825 whole entry, looked up): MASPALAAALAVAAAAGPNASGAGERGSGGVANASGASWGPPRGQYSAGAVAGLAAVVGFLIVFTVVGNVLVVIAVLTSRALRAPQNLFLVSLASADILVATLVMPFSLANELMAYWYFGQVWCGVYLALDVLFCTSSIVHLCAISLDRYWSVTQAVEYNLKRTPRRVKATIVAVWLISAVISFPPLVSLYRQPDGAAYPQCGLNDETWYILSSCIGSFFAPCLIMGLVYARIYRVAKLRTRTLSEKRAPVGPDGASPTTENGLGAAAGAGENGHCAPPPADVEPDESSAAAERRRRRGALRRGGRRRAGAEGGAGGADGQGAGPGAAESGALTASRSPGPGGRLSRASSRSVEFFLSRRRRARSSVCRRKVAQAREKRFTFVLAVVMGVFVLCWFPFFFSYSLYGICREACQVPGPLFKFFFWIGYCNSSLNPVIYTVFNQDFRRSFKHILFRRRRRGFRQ

[8] = inhibitors of larval lipid processing in zebrafish, primary screen, whole organism, PED6 fluorescence, gall bladder and intestine (AID 686); conditions: Zebrafish larvae PED6 lipid processing, fluorescence scoring; screened at 20 µM (by protocol);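 further: larvae 5 to 7 days old with five fish per well; signal comes from phospholipase A2 cleavage of quenched PED6 carried via bile; overnight exposure to compound and PED6 before scoring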
How it was run: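 Test system – live zebrafish larvae aged 5-7 days, whole organism · Buffer or medium – E3 fish medium · Reagent – quenched phospholipase substrate PED6, 100 nM final, ingested by larvae · Doses – 20 µM single dose · Incubation – overnight compound and PED6 incubation · Technique – visual fluorescence microscopy scoring of gall bladder, gut · Read-out basis – visual per-well fluorescence inhibition score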

[9] = inhibitors of Chlamydomonas gravitaxis, primary screen, whole organism, Chlamydomonas reinhardtii, WT vs cilia-less mutant, absorbance, 96-well (AID 463189;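 active means inhibition at or above 50% relative to wild type and mutant plate controls; inactive means inhibition below 50%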;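 further: 0% = wild type cc124 cells in DMSO and 100% = ciliumless bld1 mutant cells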); conditions: OD600 absorbance, 2 days, at 10 µM, stronger effect = higher value
[10] = measured here: cell density z-score
[11] = measured here: nuclear c-Myc green intensity z-score
[12] = measured here: nuclear pErk red intensity z-score, stronger effect = higher value

Row | SMILES | cell count [1] | inhibition [1] | inhibition [2] | nuclei count [2] [%] | z-score [3, 10] | z-score [3, 11] | z-score [3, 12] | inhibition [4] | fluorescence slope [5] | NADPH fluorescence slope [6] | slope [7] | outcome [8] | inhibition [9]
1 | O=C(NCc1ccccc1)c1ccc(=O)[nH]n1 | 328 | -0.3% (inactive) | -132% (inactive) | 98.8 | -0.814 | 0.951 | -1.98 | 11.3% (inactive) | -0.456 (inactive) | -0.00047 (inactive) | 0.00499 (inactive) | inactive; toxic | -6.14% (inactive)
2 | CC1(C)Cc2c(sc3ncn4nnnc4c23)CO1 | 685 | -0.9% (inactive) | -182% (inactive) | 180 | 1.78 | -1.07 | 0.925 | 13.2% (inactive) | -0.522 (inactive) | -3.9e-05 (inactive) | 0.00539 (inactive) | inactive | 9.27% (inactive)
3 | COc1ccc(CCNC(=O)c2ccc(=O)[nH]n2)cc1OC | 452 | -9.3% (inactive) | -124% (inactive) | 113 | -0.121 | -0.331 | -0.384 | 7.48% (inactive) | -0.517 (inactive) | -0.000115 (inactive) | 0.00414 (inactive) | inactive | 1.24% (inactive)
4 | c1ccc(N2CCN(c3nc(-c4ccccn4)nc4ccccc34)CC2)cc1 | 493 | -5.1% (inactive) | 22.4% (inactive) | 86.2 | -1.22 | 1.7 | 1.08 | -5.26% (inactive) | -0.413 (inactive) | -7.9e-05 (inactive) | 0.0043 (inactive) | inactive | 106% (active)
5 | CCOC(=O)C1CCN(c2nc3ccccc3nc2C(C#N)C(=O)NCCc2ccccc2)CC1 (stereo unspecified) | 441 | 3.4% (inactive) | -167% (inactive) | 184 | 0.0297 | 0.625 | -0.588 | 13.2% (inactive) | -0.426 (inactive) | -6.6e-05 (inactive) | 0.00158 (inactive) | inactive | 13.3% (inactive)
6 | Cc1cc(=O)oc(C)c1C(=O)N[C@@H]1CCCCNC1=O | 433 | -2.4% (inactive) | -137% (inactive) | 150 | 0.96 | -0.243 | -0.864 | -8.27% (inactive) | -0.423 (inactive) | -6.9e-05 (inactive) | 0.00507 (inactive) | inactive | -3.12% (inactive)
7 | C=CCOc1nc2c(c(=O)n(C)c(=O)n2C)n1Cc1ccc(Cl)cc1Cl | 555 | 1.8% (inactive) | -31.1% (inactive) | 103 | -0.56 | -0.295 | 0.979 | -6.48% (inactive) | -0.591 (inactive) | -4.9e-05 (inactive) | 0.00522 (inactive) | inactive | 4.68% (inactive)
8 | CC(=O)C(=[N+]=[N-])C(=O)NCc1ccccc1 | 474 | -11.6% (inactive) | -71.5% (inactive) | 95.4 | 0.378 | -1.15 | 0.485 | 5.95% (inactive) | -0.518 (inactive) | -4e-05 (inactive) | 0.00636 (inactive) | inactive | 24.1% (inactive)
9 | CCc1ccc(NC(=O)CSC2=C(C#N)C(c3ccco3)C3=C(CCCC3=O)N2)cc1 (stereo unspecified) | 461 | -1.3% (inactive) | -13.8% (inactive) | 117 | -0.838 | 1.11 | 0.462 | 5.57% (inactive) | -0.501 (inactive) | -8.3e-05 (inactive) | 0.00507 (inactive) | inactive | -1.64% (inactive)
10 | COC(=O)C1=C(C)OC(N)=C(C#N)C1c1ccc(OC)c(OC)c1OC (stereo unspecified) | 401 | -10.3% (inactive) | -52.9% (inactive) | 104 | 0.861 | -0.767 | -0.967 | 26.5% (inactive) | -0.557 (inactive) | -8.1e-05 (inactive) | 0.00455 (inactive) | inactive | 42.2% (inactive)
11 | Cc1cc2c(c(=O)n1Cc1cccnc1)C(c1ccccc1)C(C#N)=C(N)O2 (stereo unspecified) | 550 | -28.8% (inactive) | -50% (inactive) | 160 | -0.164 | -2.06 | -1.42 | -6.06% (inactive) | -0.537 (inactive) | -2.7e-05 (inactive) | 0.00757 (inactive) | inactive | 22.9% (inactive)
12 | Clc1ccc(-c2cn3c(n2)CCC3)cc1 | 567 | -16.9% (inactive) | 0.7% (inactive) | 171 | -1.6 | 1.21 | 1.33 | -6.86% (inactive) | -0.504 (inactive) | -9.3e-05 (inactive) | 0.00501 (inactive) | inactive | 3.42% (inactive)
13 | CCOc1ccccc1N1CCN(c2nc3ccccc3nc2C(C#N)C(=O)OC(C)C)CC1 (stereo unspecified) | 451 | -7.4% (inactive) | -161% (inactive) | 148 | -1.19 | -0.0935 | 0.236 | -10.1% (inactive) | -0.399 (inactive) | -2.9e-05 (inactive) | 0.00483 (inactive) | inactive | 10.3% (inactive)
14 | c1cncc(-c2nnc3sc(C4CCCCC4)nn23)c1 | 507 | -5.5% (inactive) | -138% (inactive) | 106 | 0.167 | -0.011 | 0.328 | 8.31% (inactive) | -0.442 (inactive) | 1.1e-05 (inactive) | 0.00837 (inactive) | inactive | 91.8% (active)
15 | CCOc1ccc(CCNC(=O)C(O)c2ccccc2)cc1 (stereo unspecified) | 632 | -0.6% (inactive) | 18.6% (inactive) | 150 | -1.06 | 0.643 | -0.425 | 5.57% (inactive) | -0.517 (inactive) | -4.4e-05 (inactive) | 0.0068 (inactive) | inactive | 25.5% (inactive)
16 | Cc1nc(-c2c(-c3ccc(O)cc3O)noc2C(F)(F)F)cs1 | 518 | -18.3% (inactive) | -135% (inactive) | 163 | 0.818 | -0.387 | 0.0899 | 20.2% (inactive) | -0.468 (inactive) | -0.000226 (inactive) | 0.00467 (inactive) | inactive | 20.1% (inactive)
17 | Cc1cc(C(F)(F)F)nn1CC(=O)NCC1CCCO1 (stereo unspecified) | 516 | -3.1% (inactive) | -24% (inactive) | 137 | -0.885 | 0.653 | 1.12 | -3.98% (inactive) | -0.484 (inactive) | -0.000135 (inactive) | 0.00552 (inactive) | inactive | 12.4% (inactive)
18 | N#CC1=C(N)C(C#N)(C#N)[C@H](c2ccncc2)[C@H]2CN(C(=O)OCc3ccccc3)CC=C12 | 555 | -9.5% (inactive) | -136% (inactive) | 192 | -0.56 | -0.0237 | -0.0209 | 20.3% (inactive) | -0.271 (inactive) | -4.4e-06 (inactive) | 0.00576 (inactive) | inactive | 7.4% (inactive)
19 | O=C(O)CC(NC(=O)COc1ccc(Cl)cc1Cl)C(=O)O (stereo unspecified) | 629 | -19.5% (inactive) | -11.7% (inactive) | 197 | 0.18 | 0.773 | 0.0309 | -9.66% (inactive) | -0.404 (inactive) | -7.4e-05 (inactive) | 0.00527 (inactive) | inactive | 0.167% (inactive)
20 | CNS(=O)(=O)c1cccc2nsnc12 | 592 | -20.7% (inactive) | -98.5% (inactive) | 141 | -1.23 | 0.529 | 1.87 | -15% (inactive) | -0.51 (inactive) | -3.5e-05 (inactive) | 0.005 (inactive) | inactive | 11.1% (inactive)
21 | COc1ccc(Cn2c(O)cc(=O)[nH]c2=O)cc1 | 518 | -0.7% (inactive) | -49.2% (inactive) | 94 | -1.59 | 1.15 | -0.805 | 11.9% (inactive) | -0.386 (inactive) | 4.3e-06 (inactive) | 0.00581 (inactive) | inactive | -11.1% (inactive)
22 | C=CCOc1nc2c(c(=O)n(C)c(=O)n2C)n1Cc1ccccc1Cl | 617 | 0.6% (inactive) | 39.7% (inactive) | 155 | -1.51 | -0.0292 | 0.274 | 16.8% (inactive) | -0.515 (inactive) | -0.000108 (inactive) | 0.0054 (inactive) | inactive | 1.08% (inactive)
23 | CCCOc1ccc(/C(O)=C2/C(=O)C(=O)N(CCN3CCOCC3)C2c2ccccc2)cc1 (stereo unspecified) | 365 | -10.5% (inactive) | -132% (inactive) | 144 | -0.109 | 0.153 | 0.743 | -0.159% (inactive) | -0.426 (inactive) | -6.6e-05 (inactive) | 0.00576 (inactive) | inactive | -3.19% (inactive)
24 | O=C(c1ccc(F)cc1)N1CCC(N2CCCCCC2)CC1 | 392 | -0.5% (inactive) | -100% (inactive) | 138 | -0.0132 | 0.516 | -0.618 | 15.1% (inactive) | -0.395 (inactive) | -7.7e-06 (inactive) | 0.00694 (inactive) | inactive | 43.9% (inactive)
25 | CCOC(=O)c1[nH]c2ccc(Br)cc2c1NC(=O)CCN1CCN(C(=O)OCC)CC1 | 545 | -23.3% (inactive) | -94.6% (inactive) | 158 | -0.326 | -0.22 | -0.0275 | -7.86% (inactive) | -0.522 (inactive) | -4.7e-05 (inactive) | 0.00482 (inactive) | inactive | 18.6% (inactive)
26 | CC(=O)Oc1ccccc1C1OC(=O)c2ccccc2N1C(C)=O (stereo unspecified) | 435 | -26.4% (inactive) | -136% (inactive) | 171 | -0.279 | -1.25 | -0.306 | 17.7% (inactive) | -0.274 (inactive) | 9.9e-06 (inactive) | 0.00513 (inactive) | inactive | 23.1% (inactive)
27 | COc1ccccc1N1CCN(C2CCN(C(=O)c3cc(OC)c(OC)c(OC)c3)CC2)CC1 | 454 | -8.3% (inactive) | -122% (inactive) | 170 | 0.498 | -1.6 | 1.25 | -3.95% (inactive) | -0.32 (inactive) | 2.2e-05 (inactive) | 0.0055 (inactive) | inactive | -0.971% (inactive)
